# Bioassay records deposited in PubChem by The Scripps Research Institute Molecular Screening Center.
# TAAR1 agonist: agonists of human TAAR1; AID 624467; CHO RD-HGA16 TAAR1, Fluo-8 calcium fluorescence; vehicle wells 0%, saturating PEA agonist 100%; 360,000 compounds, 0.99% hits; activation, % at 3 µM;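 active = activation above the mean activation of all test compounds in the run plus 3 SD, cut at about 38% in these data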
# Target sequence (Q96RJ0 whole entry, looked up): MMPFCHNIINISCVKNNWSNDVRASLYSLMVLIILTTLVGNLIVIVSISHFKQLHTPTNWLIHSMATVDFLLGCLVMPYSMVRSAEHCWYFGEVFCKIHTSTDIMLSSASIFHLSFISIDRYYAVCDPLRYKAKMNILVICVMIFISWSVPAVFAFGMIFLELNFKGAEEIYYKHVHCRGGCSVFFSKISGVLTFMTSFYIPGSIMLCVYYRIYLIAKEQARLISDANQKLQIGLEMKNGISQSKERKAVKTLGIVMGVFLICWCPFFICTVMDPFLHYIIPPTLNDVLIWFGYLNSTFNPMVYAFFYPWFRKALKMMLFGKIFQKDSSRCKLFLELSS
#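 Signal – calcium-sensitive Fluo-8 signal, excitation 470-495, emission 515-575 nm · System – RD-HGA16 (CHO) cells co-expressing Gα16 and hTAAR1 · Incubation – 17-24 h seeding, 75 min 37 °C dye, 30 min RT · Compound dosing – 3 µM single concentration · Repeats – no replicates (n 1)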
# CHRM4 PAM: CHRM4 positive allosteric modulation; P08173; CHO-K1 hM4/Gqi5, Fluo-8 calcium fluorescence, ACh EC20; 0% = ACh EC20, 100% = maximal ACh; activation, % at 3 µM; 360,000 compounds, 0.4% hits; AID 624126;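 active = activation above its plate's cutoff, the mean activation of sample wells plus 3 SD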
# M4 antag: antagonists of human muscarinic M4 receptor (CHRM4) | CHO-hM4 cells, ACh EC80, Fluo-8 calcium fluorescence | inhibition, % at 3 µM | 360,000 compounds, 0.73% hits;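 active = inhibition above its plate's cutoff, the mean inhibition of sample wells plus 3 SD, cut at about 27% in these data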;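 also: 0% = acetylcholine EC80 with DMSO and 100% = DMSO without agonist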
# CHRM4 agonist: agonists of human muscarinic M4 receptor (CHRM4); 360,000 compounds, 0.14% hits; activation, % at 3 µM; CHO-K1 hM4/Gqi5, Fluo-8 calcium fluorescence; vehicle 0%, full acetylcholine response 100%; P08173;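 active = activation above the run mean over all test wells plus 3 SD, cut at about 32% in these data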;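 also: peak over basal fluorescence ratio per well then scaled between controls; 0% = DMSO wells and 100% = acetylcholine at EC100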
# TAAR1 antagonist: antagonists of human TAAR1 | Q96RJ0 | CHO RD-HGA16 TAAR1, Fluo-8 calcium fluorescence, antagonist | inhibition, % at 3 µM | 360,000 compounds, 1.5% hits;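 active = inhibition above a per-plate cutoff, the mean inhibition of test compounds on that plate plus 3 SD, cut at about 49% in these data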;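 also: 0% = DMSO plus EC80 beta-PEA response and 100% = DMSO alone without agonist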
#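 System: CHO RD-HGA16 cells bearing hTAAR1. Reagent: EC80 β-phenethylamine stimulus. Schedule: seeding 17-24 h prior, 75-min 37 °C, 30-min RT dye loading. Signal: Fluo-8 intracellular calcium dye fluorescence, real-time kinetic reads. Read-out: % inhibition from peak post-agonist over basal fluorescence ratio. Benchmarks: vehicle wells and EC80 agonist wells. Replicates: n of 1.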
# TAAR1 ag conf: confirmation of human TAAR1 agonists; shares compounds with TAAR1 agonist; CHO RD-HGA16 TAAR1, Fluo-8 calcium fluorescence; scaled: DMSO 0%, maximal phenethylamine 100%; activation, % at 3 µM; 2,400 compounds, 82% hits; AID 651783;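 active = activation above a cutoff set at the run's mean compound activation plus 3 SD, cut at about 39% in these data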
# Ga16 ag counter: nonselective agonism, TAAR1 counter-screen. shares compounds with TAAR1 agonist. activation, % at 3 µM. AID 651787. CHO-Ga16 parental, Fluo-8 calcium fluorescence; normalized to maximal ATP response, DMSO zero. 2,400 compounds, 50% hits;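 active = activation above the run cutoff, the mean activation over all tested wells plus 3 SD, cut at about 12% in these data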;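 also: 0% = DMSO wells and 100% = maximal ATP response on the peak over basal ratio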
# TAAR1 desensitize: counter-screen for human TAAR1 agonists: agonists that desensitize TAAR1 | 2,400 compounds, 46% hits | shares compounds with TAAR1 agonist | inhibition, % at 3 µM | AID 651951 | CHO RD-HGA16 hTAAR1, Fluo-8 calcium, beta-PEA response inhibition;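 active = inhibition above the run cutoff, the mean inhibition of all test compounds plus 3 SD, cut at about 49% in these data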;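 also: beta-PEA stimulus applied at its EC80; loss of beta-PEA calcium signal after compound pretreatment read as receptor desensitization; 0% = DMSO with beta-PEA at EC80 and 100% = DMSO alone without agonist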
# Ga16 antag count: counter-screen for TAAR1 agonists: nonselective Ga16 antagonists. CHO-Ga16 ATP-induced calcium, Fluo-8 fluorescence. 2,400 compounds, 39% hits. inhibition, % at 3 µM. AID 651952. shares compounds with TAAR1 agonist;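 active = inhibition above the plate's mean compound inhibition plus 3 SD, computed per plate, cut at about 22% in these data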;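 also: 0% = EC80 ATP with DMSO and 100% = DMSO wells without ATP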
# * hit, by the source's call; x = not tested or not shown. This is a sample that favours compounds with a hit; in the whole collection about 3% have one here.
SMILES,TAAR1 agonist,CHRM4 PAM,M4 antag,CHRM4 agonist,TAAR1 antagonist,TAAR1 ag conf,Ga16 ag counter,TAAR1 desensitize,Ga16 antag count
O=c1oc2ccccc2c(NCCc2ccccc2)c1[N+](=O)[O-],63*,-2,5,2,17,70*,10,13,6
C[C@H](O)[C@@H](C(=O)N1CCN(C(=O)OC(C)(C)C)CC1)n1cc(CCCCNC(=O)OC(C)(C)C)nn1,10,-2,0,8,5,x,x,x,x
COc1ccc(NC(=O)CCc2nc(-c3ccccc3F)no2)cc1,48*,-8,8,4,15,67*,8,44,20
COc1cccc(CNc2nc(NC(C)C)nc3ccsc23)c1,6,-6,6,7,-11,x,x,x,x
CCOC(=O)c1ccc(NC(=O)N2CCc3ccccc3C2)cc1,63*,-3,0,9,9,48*,12*,49*,24*
COc1cccc(/C=N/Nc2snc(SC)c2C#N)c1O,75*,-12,10,35*,60*,69*,52*,82*,44*
Cc1ccsc1/C=N/NC(=O)Cn1cnc2ccccc21,56*,4,11,3,29,61*,2,45,12
O=C(CSc1ccccc1)Nc1ccc(C(=O)Nc2ccc(O)cc2)cc1,75*,0,-8,3,27,1,0,3,14
Cc1c(Cl)cccc1-c1ccc(/C=N/n2cnnc2)o1,47*,12,7,3,-19,38*,19*,12,13
O=C(O)c1ccc(-c2nc(-c3ccccc3Cl)cs2)cc1,49*,-2,-2,8,11,18,19*,21,14
CSc1ncccc1C(=O)N1CCC(C)(C(=O)O)C1 (stereo unspecified),3,3,-11,0,-7,x,x,x,x
CCCc1c(C(=O)N/N=C/c2cccs2)nnn1-c1nonc1N,65*,-4,1,4,-14,27,19*,4,15
C[C@@H]1CN([C@H](C)CO)S(=O)(=O)c2ccc(Br)cc2O[C@H]1CN(C)CC1CCOCC1,0,x,x,x,-3,x,x,x,x
CN1CCC(=C(c2ccccc2)c2ccc(Br)cc2)CC1,54*,-47,12,12,-26,63*,34*,17,19
CC(C)OC(=O)c1c(NS(=O)(=O)c2ccccc2)sc2c1CCCC2,62*,5,4,2,45,18,15*,22,22*
NC(c1ccccc1)c1csc(NC(=O)NCC2CCCCC2)n1 (stereo unspecified),10,5,-4,10,-8,x,x,x,x
OC(c1cc(-c2ccc(C(F)(F)F)cc2)nc(C(F)(F)F)c1)C1CCCCN1 (stereo unspecified),82*,8,18,31,48,82*,62*,69*,70*
CCCCCOc1ccc(CSC(=N)N)cc1[N+](=O)[O-],59*,-23,9,4,28,104*,59*,69*,29*
